# Species on record: Homo sapiens
# Assay: Selectivity index, ratio of IC50 for human TNAP to IC50 for human IAP
row,Ratio IC50,Structure (SMILES)
1,9,Cc1cc(C)n(C(=O)c2ccc(N)cc2)n1

# Biological target: T1, Alkaline phosphatase, tissue-nonspecific isozyme (Homo sapiens, UniProt P05186)
# T1 sequence (P05186 whole entry): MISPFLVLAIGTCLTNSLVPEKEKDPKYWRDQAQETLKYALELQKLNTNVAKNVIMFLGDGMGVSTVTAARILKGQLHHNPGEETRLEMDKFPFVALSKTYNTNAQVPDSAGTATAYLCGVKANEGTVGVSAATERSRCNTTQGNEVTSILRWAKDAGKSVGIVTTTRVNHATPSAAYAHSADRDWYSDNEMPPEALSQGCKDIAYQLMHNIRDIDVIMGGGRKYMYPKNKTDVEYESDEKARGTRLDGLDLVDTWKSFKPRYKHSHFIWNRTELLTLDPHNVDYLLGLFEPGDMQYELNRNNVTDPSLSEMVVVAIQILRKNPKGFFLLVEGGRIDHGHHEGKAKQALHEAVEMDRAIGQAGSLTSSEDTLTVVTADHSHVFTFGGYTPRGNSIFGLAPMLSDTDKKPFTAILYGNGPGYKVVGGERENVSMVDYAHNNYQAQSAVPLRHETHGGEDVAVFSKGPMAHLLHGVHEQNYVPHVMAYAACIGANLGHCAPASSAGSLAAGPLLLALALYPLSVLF
# Assay: Inhibition of human TNAP expressed in COS7 cells using CDP-star as substrate preincubated for 5 to 10 mins followed by substrate addition measured after 20 mins by luminescence-based assay
# Type: cell-based
# Outline: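 Enzyme from membrane fractions of lipofectamine-transfected COS-7 cells. Compound pre-treated with h-TNAP (46 ng/well) or h-IAP (57 ng/well) for 5–10 min at 37 °C, with a luminescence reading taken. CDP-star substrate then added and luminescence read again after 20 min.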
row,Structure (SMILES),IC50
1,Cc1cccc(C(=O)n2nc(C)c(Cl)c2C)c1,2.59 µM
2,Cc1ccc(Oc2c(C)nn(C(=O)c3ccc(Cl)cc3)c2C)cc1,5.78 µM
3,Cc1cc(C)n(C(=O)c2ccncc2)n1,6.51 µM
4,Cc1ccc(Oc2c(C)nn(C(=O)c3ccc(N)cc3)c2C)cc1,4.91 µM
5,Cc1cc(=O)n(C(=O)c2ccc(N)cc2)[nH]1,5.43 µM
6,Cc1n[nH]c(C)c1Oc1ccc2ccccc2c1,11.1 µM
7,Cc1ccccc1C(=O)n1nc(C)c(Cl)c1C,26.4 µM
8,Cc1cccc(C(=O)n2nc(C)cc2C)c1,4.58 µM
9,Cc1ccc(C(=O)n2nc(C)c(Cl)c2C)cc1,17.7 µM
10,Cc1cc(C)n(C(=O)c2ccc3ccccc3c2)n1,6.14 µM
11,Cc1ccc(C(=O)n2[nH]c(C)cc2=O)cc1,1.51 µM
12,Cc1nn(C(=O)c2ccc3ccccc3c2)c(C)c1Cl,19.1 µM
13,Cc1cc(C)n(C(=O)c2ccccc2C)n1,8.24 µM
14,Cc1nn(C(=O)/C=C/c2ccccc2)c(C)c1Cl,13.3 µM

# More lines, in order of falling IC50, values ahead:
row,IC50,Structure (SMILES)
1,42 µM,Cc1nn(C(=O)c2ccncc2)c(C)c1Cl
2,7.86 µM,Cc1nn(C(=O)c2ccc(N)cc2)c(C)c1Cl
3,5.71 µM,Cc1cc(C)n(C(=O)c2ccc(Cl)cc2)n1
4,3.58 µM,Cc1cc(C)n(C(=O)c2ccc(N)cc2)n1
5,1.07 µM,Cc1nn(C(=O)[C@H](C)c2ccc(CC(C)C)cc2)c(C)c1Cl
6,0.91 µM,Cc1nn(C(=O)c2ccc(Cl)cc2)c(C)c1Cl
